Screening results: PubChem, Broad Institute
FN deposition inh – fibronectin deposition inhibition | AH1F fibroblasts, Alexa488-fibronectin deposition fluorescence, overnight | inhibition, % at 12.6 µM | hit rate 0.086% among 350,000;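 active = mean inhibition across replicates of 30% or more, regardless of how many single replicates reach that level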;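 also: positive control wells lacked labelled fibronectin entirely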
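Measured by – fluorescence 485/525 nm · System – AH1F fibroblast monolayer, labelled fibronectin deposition · Amount – 10000 cells per well · Buffer or medium – serum-reduced DMEM (2% serum) · Doses – single dose, pinned · Also added – fluorescent fibronectin at 24 nM final · Schedule – 1 h cell attachment, overnight exposure to compound and label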
PDI turbidity – blocks human protein disulfide isomerase activity. PDI insulin aggregation turbidity, A650, 90 min. inhibition, % at 10 µM. hit rate 0.052% among 350,000;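 active = mean inhibition across replicates of 30% or more, whatever share of single replicates reach that level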
AF4-AF9 inh – MLL-AF4/AF9 protein interaction inhibition; AlphaScreen, biotin-AF4 peptide binding to FLAG-AF9; inhibition, % at 10 µM; hit rate 0.47% among 350,000;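 active = every replicate reaching a set inhibition limit, whatever the replicate mean, cut at about 25% in these data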;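 also: 0% = plate neutral control median and 100% = total signal loss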
SIRT5 block – blocks human SIRT5 desuccinylation of peptide; Q9NXA8; Purified SirT5, succinyl-peptide AMC, trypsin-coupled fluorescence; inhibition, % at 15 µM; hit rate 1.1% among 330,000; in the data active = inhibition above about 15%
Target sequence (Q9NXA8 whole entry, looked up): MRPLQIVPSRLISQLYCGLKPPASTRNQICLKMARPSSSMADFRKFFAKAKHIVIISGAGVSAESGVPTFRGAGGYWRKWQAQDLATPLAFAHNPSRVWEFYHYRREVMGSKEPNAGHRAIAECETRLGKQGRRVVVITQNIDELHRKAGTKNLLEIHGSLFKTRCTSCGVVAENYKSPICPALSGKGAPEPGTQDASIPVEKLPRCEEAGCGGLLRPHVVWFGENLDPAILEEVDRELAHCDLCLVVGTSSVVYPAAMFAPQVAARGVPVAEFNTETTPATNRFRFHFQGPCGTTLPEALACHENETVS
ERp5 inh – inhibitors of human ERp5; hit rate 0.05% among 350,000; Q15084; ERp5 insulin aggregation, absorbance 650 nm, 90 min; inhibition, % at 9.99 µM;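 active = mean replicate inhibition above about 25%, with every replicate also reaching it, limit read from the data, passing the limit was not always enough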
* marks the source's active call; other numbers are inactive results; x = not tested or not shown. Only some compounds are listed: those with a hit (about 1.3% of all), similar ones and a draw of the others.

SMILES	FN deposition inh	PDI turbidity	AF4-AF9 inh	SIRT5 block	ERp5 inh
NC(=O)C1(N2CCCCC2)CCN(C2CC(=O)N(CCc3ccccc3)C2=O)CC1 (stereo unspecified)	x	15	x	x	x
O=C(N[C@H]1C[C@@H]2O[C@@H](CO)CC[C@@H]2O[C@@H]1CCc1ccc(-c2ccccc2)cc1)c1cnccn1	x	x	5	8	3
CCCNC(=O)C[C@@H]1C[C@H]2c3cc(NC(=O)CC4CC4)ccc3O[C@H]2[C@@H](CO)O1	-11	x	-2	-2	-2
CCN(c1ccccc1)S(=O)(=O)c1ccc(OC)c(NC(=O)c2c(C)noc2C)c1	-3	1	-26	-3	27*
Nc1cccc2c(=O)c3ccccc3[nH]c12	-6	1	1	-2	-4
CC1=C(C#N)c2nc(N)c(C#N)c(C)c2/C1=C\c1ccc(OCC(=O)O)c(Cl)c1	3	8	2	19*	-9
COc1ccc(/C=C2/C(=O)N(c3nc4ccccc4s3)N=C2CSc2ccc(Cl)cc2)cc1	0	-9	-3	18*	-1
Cc1cccc(S(=O)(=O)N[C@@H]2CC[C@H](CCNC(=O)Nc3cc(F)ccc3F)O[C@H]2CO)c1	2	x	6	-1	5
Cc1noc(C)c1NC(=O)N(C)C[C@H]1Oc2ccc(NC(=O)CCCN(C)C)cc2CC(=O)N([C@@H](C)CO)C[C@@H]1C	x	x	31*	-3	-7
COc1cc2c(oc(=O)c3cc(C)cc(OC)c32)c2c(C3OC(C)C(O)C(C)(O)C3O)ccc(O)c12 (stereo unspecified)	2	-1	-1	19*	2
Cc1ccc(Nc2nc(-c3ccc(O)c(O)c3)cs2)nc1	-12	x	42*	1	-2
CN(C)C(=O)[C@H]1[C@H](CO)[C@H]2Cn3c(ccc(-c4ccc(F)cc4)c3=O)[C@@H]1N2CCc1ccccc1	x	x	2	22*	8
O=C(Cc1ccccc1F)Nc1cccc(S(=O)(=O)N2CCOCC2)c1	1	-9	-1	17*	6
O=C(C[C@@H]1C=C[C@H](NC(=O)CN2CCOCC2)[C@H](CO)O1)NC1CCCCC1	-17	x	-3	18*	-8
COc1ccc(NC(=S)Nc2cccc(Cl)c2)cc1OC	x	1	3	112*	-5
CCCN1C[C@@H](C)[C@H](OC)CN(C)C(=O)c2ccc(NC(=O)Nc3cccc(F)c3)cc2OC[C@@H]1C	-16	x	6	18*	3
CCN(CC)S(=O)(=O)c1ccc(C(=O)Nc2nnc(-c3ccco3)o2)cc1	5	2	x	x	x
CC(=O)N1CCN(c2ccc(NCc3ccc(C)s3)cc2)CC1	-5	x	27*	-2	-1
CSc1ncc(C(=O)Nc2ccc(C(C)=O)cc2)c(-c2ccccc2)n1	3	-13	0	21*	-2
CCOc1ccc(-c2nnc(SCC(=O)N3CCN(c4ccccc4)CC3)o2)cc1	-7	x	-7	x	-3
O=C(NC1CCCC1)N[C@@H]1CC[C@H](CC(=O)N2CCOCC2)O[C@H]1CO	x	x	2	25*	2
Cc1cc2c(cc1C)C(=O)C(Br)=C(N)C2=O	5	-8	-2	-3	7
CC1(C(=O)Nc2ccc3c(c2)OCCO3)CCN1Cc1ccc2ccccc2c1 (stereo unspecified)	-1	-25	-2	5	-1
COc1ccc(-c2nc3scc(-c4ccc(OC)c(OC)c4)c3c(=O)o2)cc1	x	-5	x	x	x
COc1cccc(C(=O)O[C@@H]2[C@H](Cc3ccccc3)NS(=O)(=O)[C@H]3C[C@@H]4C=C[C@]23O4)c1	2	11	-1	0	3
COc1ccc(NC(=O)NNc2cc(N3CCOCC3)nc(N3CCOCC3)n2)cc1	5	4	-1	-1	-1
C[C@@H]1O[C@@H](O[C@@H]2C(=O)c3c(O)cc(O)cc3O[C@H]2c2ccc(O)c(O)c2)[C@H](O)[C@H](O)[C@H]1O	1	44*	-1	x	-1
Cc1cc(OC(=O)c2ccc(Cl)cc2Cl)c([N+](=O)[O-])c(=O)[nH]1	-4	-2	37*	7	-2
